Laboratory results as given in ChEMBL document CHEMBL4689842, “EUbOPEN Chemogenomics Library wave 1” (2021).
Values joined by “and” are separate entries in the source; they are usually repeats but may differ in a detail not shown here. Equal entries are not always repeated.

System: HEK-293T
Test: Multiplex assay against HEK293T;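 as to Population Tubulin-Different-Phenotype (%): share of the cells with healthy nuclei that show this phenotype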
Format: toxicity, cell-based
Settings: human, 10 µM, compound concentration 10 uM
How it was run: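 Per cents of healthy-nucleus cells form the tubulin, mitochondrial-mass and membrane-permeability phenotype values. Live cells were stained at seeding with Hoechst33342, BioTracker Green Microtubule Cytoskeleton Dye, MitoTracker Red and Annexin V Alexa Fluor 680. After compound addition they were imaged on a CQ1 microscope at 37°C and 5% CO2, and CellPathfinder machine-learning gating split them into Hoechst high-intensity objects or normal cells, normal cells into healthy, pyknosed or fragmented nuclei, and pyknosed cells into mitotic or apoptotic.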

Q: For `O=C(NCCN1CCOCC1)c1ccc2c(c1)C(=O)c1ccc(Nc3ccc(F)c(NC(=O)c4ccccc4)c3)cc1CC2` [FS-694], which “Population Apoptotic (%)” value (12 h, replicate 1) is on record?
A: 34%

Q: What about the “Population Fragmented Nuclei (%)” value (12 h, replicate 1) of the same molecule?
A: 35% and 16%

Q: What about the “Population Healthy Nuclei (%)” value (12 h, replicate 1) of the same molecule?
A: 29% and 54%

Q: What about the “Population Membrane Permeable-Phenotype (%)” value (12 h, replicate 1) of the same molecule?
A: 32% and 21%

Q: And the “Population Mitochondria Different-Phenotype (%)” value (12 h, replicate 1)?
A: 12% and 9%

Q: And the “Population Mitotic Cells (%)” value (12 h, replicate 1)?
A: 65%

Q: What about the “Population Normal (%)” value (12 h, replicate 1) of the same molecule?
A: 41% and 85%

Q: What about the “Population Pyknosed Nuclei (%)” value (12 h, replicate 1) of the same molecule?
A: 35% and 29%

Q: What about the “Population Tubulin-Different-Phenotype (%)” value (12 h, replicate 1) of the same molecule?
A: 30% and 33%

Q: What about the “Total Cell Count” value (12 h, replicate 1) of the same molecule?
A: 1239 and 557

Q: And the “Population Apoptotic (%)” value (12 h, replicate 2)?
A: 28% and 16%

Q: And the “Population Fragmented Nuclei (%)” value (12 h, replicate 2)?
A: 3% and 4%

Q: And the “Population Healthy Nuclei (%)” value (12 h, replicate 2)?
A: 69% and 85%

Q: What about the “Population Membrane Permeable-Phenotype (%)” value (12 h, replicate 2) of the same molecule?
A: 15% and 11%

Q: What about the “Population Mitochondria Different-Phenotype (%)” value (12 h, replicate 2) of the same molecule?
A: 47% and 23%

Q: What about the “Population Mitotic Cells (%)” value (12 h, replicate 2) of the same molecule?
A: 71% and 83%

Q: And the “Population Normal (%)” value (12 h, replicate 2)?
A: 76% and 96%

Q: What about the “Population Pyknosed Nuclei (%)” value (12 h, replicate 2) of the same molecule?
A: 26% and 9%

Q: What about the “Population Tubulin-Different-Phenotype (%)” value (12 h, replicate 2) of the same molecule?
A: 97% and 66%

Q: And the “Total Cell Count” value (12 h, replicate 2)?
A: 1142 and 1356

Q: What about the “Population Apoptotic (%)” value (24 h, replicate 1) of the same molecule?
A: 48% and 24%

Q: And the “Population Membrane Permeable-Phenotype (%)” value (24 h, replicate 1)?
A: 31% and 22%

Q: What about the “Population Mitochondria Different-Phenotype (%)” value (24 h, replicate 1) of the same molecule?
A: 14% and 8%

Q: And the “Population Mitotic Cells (%)” value (24 h, replicate 1)?
A: 51% and 75%

Q: And the “Population Normal (%)” value (24 h, replicate 1)?
A: 43% and 89%

Q: And the “Population Pyknosed Nuclei (%)” value (24 h, replicate 1)?
A: 34% and 16%

Q: What about the “Population Tubulin-Different-Phenotype (%)” value (24 h, replicate 1) of the same molecule?
A: 18% and 51%

Q: And the “Total Cell Count” value (24 h, replicate 1)?
A: 1331 and 564

Q: What about the “Population Fragmented Nuclei (%)” value (24 h, replicate 2) of the same molecule?
A: 5%

Q: What about the “Population Healthy Nuclei (%)” value (24 h, replicate 2) of the same molecule?
A: 85% and 58%

Q: And the “Population Mitotic Cells (%)” value (24 h, replicate 2)?
A: 90% and 60%

Q: And the “Population Normal (%)” value (24 h, replicate 2)?
A: 95% and 69%

Q: And the “Population Tubulin-Different-Phenotype (%)” value (24 h, replicate 2)?
A: 70% and 96%

Q: What about the “Total Cell Count” value (24 h, replicate 2) of the same molecule?
A: 1983 and 1283
